25 molecules from ChEMBL document CHEMBL4396869, “Design and Synthesis of Selective Phosphodiesterase 4D (PDE4D) Allosteric Inhibitors for the Treatment of Fragile X Syndrome and Other Brain Disorders” (J Med Chem, 2019) can be followed below.

Data set [1] can be described thus: Inhibition of recombinant human wild-type His6-tagged PDE4D7 UCR1 domain (S129 residues) expressed in baculovirus infected Sf9 insect cells using cAMP as substrate preincubated for 5 to 10 mins followed by substrate addition and measured for 10 mins by yeast myokinase/pyruvate kinase/lactate dehydrogenase-coupled fluorescence assay.
Data set [2] has as its target 3',5'-cyclic-AMP phosphodiesterase 4B (Homo sapiens, UniProt Q07343, S133D). The data set is described as follows: Inhibition of recombinant human His6-tagged PDE4B1 UCR1 S133D mutant expressed in baculovirus infected Sf9 insect cells using cAMP as substrate preincubated for 5 to 10 mins followed by substrate addition and measured for 10 mins by yeast myokinase/pyruvate kinase/lactate dehydrogenase-coupled fluorescence assay.

Data set [3] in a line: Inhibition of recombinant human His6-tagged PDE4D7 UCR1 S129D mutant expressed in baculovirus infected Sf9 insect cells using cAMP as substrate preincubated for 5 to 10 mins followed by substrate addition and measured for 10 mins by yeast myokinase/pyruvate kinase/lactate dehydrogenase-coupled fluorescence assay.
Data set [4] is filed under the species Homo sapiens. The data set is described as follows: Selectivity ratio of IC50 for recombinant human wild-type His6-tagged PDE4D7 UCR1 domain (S129 residues) expressed in baculovirus infected Sf9 insect cells to IC50 for recombinant human His6-tagged PDE4D7 UCR1 S129D mutant expressed in baculovirus infected Sf9 insect cells.
Data set [5] is filed under the species Homo sapiens. The data set is described as follows: Selectivity ratio of IC50 for recombinant human His6-tagged PDE4B1 UCR1 S133D mutant expressed in baculovirus infected Sf9 insect cells to IC50 for recombinant human His6-tagged PDE4D7 UCR1 S129D mutant expressed in baculovirus infected Sf9 insect cells.
The test system of data set [6] is Mus musculus. The data set can be described thus: Memory enhancement effect in ICR mouse assessed as improvement in novel object discrimination at 3 to 30 mg/kg, po administered via gavage measured for 5 mins by open field test. The data set is classed as functional, organism-based. The method in brief: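 Male ICR mice (25–30 g), dosed by oral gavage in 5% DMSO, 5% Solutol in PBS. Three phases in an open field box: 10 min habituation on day 1, 5 min training with identical objects on day 2, 5 min test with familiar and novel objects on day 3 (24 h delay). Exploration times recorded; discrimination index d2 = (b − a)/(a + b).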

A short description of data set [7]: Stability in mouse liver microsomes assessed as parent compound remaining at 1 uM measured after 30 mins by LC-MS/MS analysis. The note with it: read-out: Stability. The data set is classed as ADME, Microsome. The method in brief:
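Liver microsome stability run by a contract lab using standard protocols. Parent compound remaining measured after 30 min incubation.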

Data set [8] can be described thus: Protein binding in human plasma. The format is ADME, cell-free.
A short description of data set [9]: Protein binding in dog plasma. The settings on record: read-out: PPB. The format is ADME, cell-free, Canis lupus familiaris.
Data set [10] can be described thus: Protein binding in rat plasma. The note with it: read-out: PPB. The data set is classed as ADME, cell-free.
Data set [11] can be described thus: Protein binding in mouse plasma. The note with it: read-out: PPB. The data set is classed as ADME, cell-free.
Data set [12] concerns the target Cytochrome P450 3A4 (Homo sapiens, UniProt P08684). The data set is described as follows: Inhibition of CYP3A4 (unknown origin) by fluorescence-based assay. The format is ADME. An outline of the steps: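 CYP inhibition run with a fluorescent substrate by a contract laboratory under standard protocols; IC50 reported.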
Data set [13] is described as follows: Inhibition of recombinant human His6-tagged PDE4D7 UCR1 S129D mutant expressed in baculovirus infected Sf9 insect cells using cAMP as substrate preincubated for 5 to 10 mins followed by substrate addition and measured for 10 mins by yeast myokinase/pyruvate kinase/lactate dehydrogenase-coupled fluorescence assay relative to control.
Data set [14] is described as follows: Aqueous kinetic solubility of the compound in pH 7.4 PBS buffer at 100 uM measured after 1 hr. The data set is classed as physicochemical. The settings on record: pH 7.4, 1 h.
Data set [15] deals with Mus musculus. The data set can be described thus: Memory enhancement effect in ICR mouse assessed as improvement in novel object discrimination at 0.1 mg/kg, ip […] measured for 5 mins by open field test. The format is functional, organism-based. An outline of the steps:
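Male ICR mice (25–30 g) in open field box; habituation 10 min day 1, training with two identical objects 5 min day 2, test with familiar and novel object 5 min day 3 (24 h delay). Exploration times recorded; discrimination index d2 = (b − a)/(a + b). Oral dosing in 5% DMSO, 5% Solutol in PBS; rolipram given parenterally.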

Data set [16] concerns Mus musculus. The data set can be described thus: Induction of emesis in ICR mouse assessed as reduction in ketamine/xylazine-induced duration of anesthesia at 0.1 mg/kg, ip pretreated for 15 mins followed by ketamine/xylazine addition. The format is organism-based. The settings on record: in vivo. The method in brief: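 Male ICR mice, 25–30 g. Test agents given by oral gavage in 5% DMSO, 5% Solutol in PBS, or rolipram IP; ketamine (80 mg/kg) plus xylazine (10 mg/kg) IP given 30 min after PO or 15 min after IP dosing. Endpoint: time from loss to return of righting reflex.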

Molecules are shown by their SMILES. Activity calls are given as the source filed them. The rule behind the calls is not given here.

Sequence of 3',5'-cyclic-AMP phosphodiesterase 4B (Q07343 whole entry S133D): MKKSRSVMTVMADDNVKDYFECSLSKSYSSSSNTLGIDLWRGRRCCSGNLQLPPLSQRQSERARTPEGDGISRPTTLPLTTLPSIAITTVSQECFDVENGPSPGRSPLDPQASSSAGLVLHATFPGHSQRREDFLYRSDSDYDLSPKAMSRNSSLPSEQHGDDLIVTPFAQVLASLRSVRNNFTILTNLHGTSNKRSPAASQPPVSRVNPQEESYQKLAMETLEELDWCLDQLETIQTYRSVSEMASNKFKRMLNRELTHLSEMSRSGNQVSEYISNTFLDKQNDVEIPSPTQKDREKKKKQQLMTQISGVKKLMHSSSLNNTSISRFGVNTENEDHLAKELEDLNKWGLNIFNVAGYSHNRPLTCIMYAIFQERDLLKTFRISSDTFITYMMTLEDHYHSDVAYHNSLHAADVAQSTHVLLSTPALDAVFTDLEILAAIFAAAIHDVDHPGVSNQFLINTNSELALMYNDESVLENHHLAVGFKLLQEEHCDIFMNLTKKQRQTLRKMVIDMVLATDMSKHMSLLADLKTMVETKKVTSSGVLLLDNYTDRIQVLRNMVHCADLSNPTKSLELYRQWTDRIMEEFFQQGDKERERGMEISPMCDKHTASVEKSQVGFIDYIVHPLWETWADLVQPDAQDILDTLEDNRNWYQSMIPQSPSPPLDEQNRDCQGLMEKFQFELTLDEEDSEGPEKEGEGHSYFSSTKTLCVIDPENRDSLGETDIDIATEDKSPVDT
Sequence of Cytochrome P450 3A4 (P08684 whole entry): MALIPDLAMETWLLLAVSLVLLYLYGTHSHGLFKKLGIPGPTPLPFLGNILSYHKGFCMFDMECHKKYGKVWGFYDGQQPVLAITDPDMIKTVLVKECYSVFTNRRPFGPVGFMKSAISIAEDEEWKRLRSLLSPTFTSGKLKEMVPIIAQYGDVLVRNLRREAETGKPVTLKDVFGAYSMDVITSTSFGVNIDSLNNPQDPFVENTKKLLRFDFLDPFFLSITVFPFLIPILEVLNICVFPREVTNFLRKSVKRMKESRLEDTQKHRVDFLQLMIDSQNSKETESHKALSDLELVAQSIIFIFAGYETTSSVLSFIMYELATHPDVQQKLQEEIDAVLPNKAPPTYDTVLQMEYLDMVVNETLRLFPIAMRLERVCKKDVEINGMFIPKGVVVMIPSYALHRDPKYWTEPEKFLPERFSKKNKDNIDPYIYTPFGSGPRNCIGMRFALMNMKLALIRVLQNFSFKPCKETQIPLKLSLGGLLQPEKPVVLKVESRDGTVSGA

As for `CCc1cc(Oc2ccc(CCO)cc2)nc(-c2cccc(Cl)c2)n1`, the IC50 in data set [1] worked out at 251 nM; in data set [2], 58 nM; in [3], 1.8 nM.

As for `NC(=O)Cc1ccc(Nc2cc(-c3cccc(Cl)c3)nc3c2CCC3)cc1`, the values for the Ratio IC50 in data set [4] and in data set [5] were 40 and 3, respectively. Besides, the concentration for half-maximal inhibition (IC50) in [1] came to 1660 nM; in data set [2], 136 nM; in [3] it was 42.1 nM.

As to `NC(=O)CCc1ccc(Nc2cc(-c3cccc(Cl)c3)nc3c2CCC3)cc1`, the figures for the IC50 in data set [1], in data set [2] and in [3] were 1280 nM, 166 nM and 35 nM, respectively.

As to `CCc1nc(Nc2ccc(CO)cc2)nc(-c2cccc(Cl)c2)n1`, the IC50 in data set [1] turned out to be 351 nM; in data set [2] it was 105 nM; in data set [3] it was 12 nM.

Take `CCc1cc(Nc2ccc(CC(N)=O)cc2)nc(-c2cccc(Cl)c2)n1`: the Ratio IC50 stood at 56 in data set [4] and 17 in data set [5]. Further, the values for the IC50 in [1], in [2] and in data set [3] were 146 nM, 43 nM and 2.6 nM, respectively.

For `OCCc1ccc(Nc2cc(-c3cccc(Cl)c3)nc3c2CCC3)cc1`, the Ratio IC50 in [4] worked out at 226; in [5], 60. For the same molecule, the IC50 in [1] was found to be 2110 nM; in data set [2], 562 nM; in data set [3], 9 nM.

Regarding `NC(=O)Cc1ccc(S(=O)(=O)c2cc(-c3cccc(Cl)c3)nc3c2CCC3)cc1`, the IC50 was found to be 3830 nM in data set [2] and 475 nM in data set [3].

In the case of `CCc1nc(Nc2ccc(C(=O)O)cc2)nc(-c2cccc(Cl)c2)n1`, the figures for the Ratio IC50 in [4] and in [5] were 2 and 1, respectively. The IC50 in [1] was found to be 482 nM; in [2] it was 241 nM; in data set [3], 213 nM.

Take `NC(=O)Cc1ccc(Cc2cc(-c3cccc(Cl)c3)nc3c2CCC3)cc1`: the IC50 was determined as 810 nM in data set [1], 137 nM in data set [2] and 8.6 nM in [3].

As to `CCc1nc(Nc2ccc(C(N)=O)cc2)nc(-c2cccc(Cl)c2)n1`, the Ratio IC50 in data set [4] came to 11; in [5] it was 2. In addition, the IC50 in data set [1] stood at 252 nM; in data set [2] it was 44 nM; in data set [3], 22 nM.

Take `CN(c1ccc(CC(N)=O)cc1)c1cc(-c2cccc(Cl)c2)nc2c1CCC2`: the values for the 50% inhibitory concentration (IC50) in [2] and in data set [3] were 3290 nM and 733 nM, respectively.

Take `O=C(O)Cc1ccc(Nc2cc(-c3cccc(Cl)c3)nc3c2CCC3)cc1`: in data set [5], the Ratio IC50 was determined as 1. Also, the IC50 in data set [2] is 1640 nM; in data set [3] it was 1160 nM.

Regarding `CCc1nc(Nc2ccc(C(C)C(=O)O)cc2)nc(-c2cccc(Cl)c2)n1` (stereo not drawn), the IC50 in data set [1] is over 10000 nM; in data set [2] it was 1090 nM; in [3], 96 nM. Further, in [5], the Ratio IC50 was found to be 11.

As for `CCc1cc(Cc2ccc(CC(=O)NCCO)cc2)nc(-c2cccc(Cl)c2)n1`, the IC50 in data set [1] came out at 885 nM; in [2], 128 nM; in data set [3], 0.8 nM; in data set [12], 3100 nM. Moreover, the outcome in data set [6] was Active. Besides, the remaining at 0.5 h, 1 µM in data set [7] was 36%. This molecule had a PPB in data set [8] of 99.6 to 99.8%. Besides, the fraction unbound in [9], in data set [10] and in [11] was 0.002 to 0.004 each time. Further, in data set [13], the Imax came out at 88%. This molecule came in with a Kinetic_solubility in [14] of 29 µM.

For the molecule `CNC(=O)Cc1ccc(Nc2cc(-c3cccc(Cl)c3)nc3c2CCC3)cc1`, the values for the concentration for half-maximal inhibition (IC50) in data set [1], in data set [2] and in data set [3] were 1990 nM, 98 nM and 133 nM, respectively.

As to `CCc1cc(Nc2ccc(CCO)cc2)nc(-c2cccc(Cl)c2)n1`, the figures for the IC50 in [1], in data set [2] and in data set [3] were 149 nM, 57 nM and 1.1 nM, respectively.

On to `CCc1nc(Nc2ccc(CCO)cc2)nc(-c2cccc(Cl)c2)n1`, for which the Ratio IC50 in [4] came out at 204; in [5] it was 48. The results for the IC50 in data set [1], in data set [2] and in [3] were 102 nM, 24 nM and 0.5 nM, respectively.

Consider `CCc1cc(Oc2ccc(CC(N)=O)cc2)nc(-c2cccc(Cl)c2)n1`, for which the figures for the IC50 in [1], in [2] and in data set [3] were 2430 nM, 953 nM and 35 nM, respectively.

As for `CCc1cc(Cc2ccc(CCO)cc2)nc(-c2cccc(Cl)c2)n1`, the 50% inhibitory concentration (IC50) in [1] was found to be 534 nM; in [2], 584 nM; in data set [3], 2 nM.

Consider `CCc1nc(Nc2ccc(CC(=O)O)cc2)nc(-c2cccc(Cl)c2)n1`, for which the Ratio IC50 in data set [4] stood at 6; in data set [5] it was 1. Moreover, the IC50 amounted to 4040 nM in [1], 781 nM in data set [2] and 681 nM in data set [3].

As for `CCc1nc(Nc2ccc(CC(N)=O)cc2)nc(-c2cccc(Cl)c2)n1`, the Ratio IC50 in data set [4] came out at 41; in data set [5], 10. Further, the IC50 in data set [1] worked out at 203 nM; in data set [2], 48 nM; in data set [3], 5 nM.

Regarding `CN(C)C(=O)Cc1ccc(Nc2cc(-c3cccc(Cl)c3)nc3c2CCC3)cc1`, the results for the IC50 in data set [1], in data set [2] and in [3] were 914 nM, 356 nM and 51 nM, respectively.

Turning to `COc1ccc(C2CNC(=O)C2)cc1OC1CCCC1` (stereo not drawn) [ROLIPRAM], the result in data set [15] was Active. In data set [16], the Activity result is recorded as “Toxic”.

For `OCCc1cccc(Nc2cc(-c3cccc(Cl)c3)nc3c2CCC3)c1`, the results for the IC50 in [1], in data set [2] and in data set [3] were 6320 nM, 1420 nM and 226 nM, respectively.

For `CCc1nc(Nc2ccc(CCCO)cc2)nc(-c2cccc(Cl)c2)n1`, the figures for the 50% inhibitory concentration (IC50) in data set [1], in [2] and in [3] were 27 nM, 11 nM and 0.2 nM, respectively.

A word on the IC50: it is the concentration that gives 50% inhibition.
